From ChEMBL document CHEMBL2157887, “Adamantyl carboxamides and acetamides as potent human 11β-hydroxysteroid dehydrogenase type 1 inhibitors” (Bioorg Med Chem, 2012) come the findings set out here.

Active and inactive are the calls of the source. The calls are words filed in the database; no cut-off is given here.

Series [1] deals with T1, 11-beta-hydroxysteroid dehydrogenase type 2 (Homo sapiens) (UniProt P80365).
T1 sequence (whole entry): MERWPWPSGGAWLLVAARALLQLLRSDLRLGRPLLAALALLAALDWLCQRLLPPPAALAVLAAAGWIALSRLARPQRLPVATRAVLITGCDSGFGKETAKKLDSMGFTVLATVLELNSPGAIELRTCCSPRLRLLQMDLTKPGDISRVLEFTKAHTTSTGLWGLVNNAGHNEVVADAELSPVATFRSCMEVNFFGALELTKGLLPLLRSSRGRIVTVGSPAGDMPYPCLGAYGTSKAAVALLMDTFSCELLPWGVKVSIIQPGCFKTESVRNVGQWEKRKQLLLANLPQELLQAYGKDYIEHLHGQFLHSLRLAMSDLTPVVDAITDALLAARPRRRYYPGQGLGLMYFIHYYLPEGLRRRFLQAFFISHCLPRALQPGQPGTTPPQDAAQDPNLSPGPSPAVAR
Briefly: Inhibition of human 11beta-HSD2 expressed in CHO cells assessed as conversion of [3H]cortisol to [3H]cortisone at 10 uM after 2 hrs.

Series [2] has as its target T2, 17-beta-hydroxysteroid dehydrogenase type 1 (Homo sapiens) (UniProt P14061).
T2 sequence (whole entry): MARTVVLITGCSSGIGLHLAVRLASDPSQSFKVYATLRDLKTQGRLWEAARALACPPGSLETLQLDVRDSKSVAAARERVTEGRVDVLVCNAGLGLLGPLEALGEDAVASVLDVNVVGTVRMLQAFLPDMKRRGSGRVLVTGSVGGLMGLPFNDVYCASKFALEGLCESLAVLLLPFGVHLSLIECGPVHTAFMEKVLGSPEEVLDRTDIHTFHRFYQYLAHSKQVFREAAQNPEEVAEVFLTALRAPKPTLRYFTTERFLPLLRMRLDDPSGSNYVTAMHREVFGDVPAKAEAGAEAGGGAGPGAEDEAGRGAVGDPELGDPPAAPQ
Nature of the series: Inhibition of human 17beta-HSD1 in human T47D cells assessed as conversion of [3H]E1 to [3H]E2 at 10 uM after 30 mins. Format: cell-based.

For series [3], the target named is 11-beta-hydroxysteroid dehydrogenase 1 (Homo sapiens) (UniProt P28845). Nature of the series: Inhibition of human 11beta-HSD1 expressed in HEK293 cells assessed as conversion of [3H]cortisone to [3H]cortisol at 1 uM after 2 hrs by scintillation counting. It is filed as cell-based. The essentials: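 HSD11B1-stably transfected HEK-293 cells grown to 80% confluence, then given serum-free medium with 22 nM ³H-cortisone and compound in 1% DMSO, 37 °C, 2 h. Medium sampled into anti-cortisol antibody/SPA bead mix, shaken to equilibrium, scintillation counted. Percent inhibition against high controls (no compound) and low controls (no cells).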

A short description of series [4]: Half life in human liver microsomes by HPLC analysis in presence of NADPH. It is filed as ADME, Microsome. In a few lines:
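Parent compound incubated with human liver microsomes plus NADPH cofactor at 37 °C for 40 min; remaining parent quantified by HPLC to derive T1/2.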

11-beta-hydroxysteroid dehydrogenase 1 (Homo sapiens), sequence (P28845 whole entry, looked up): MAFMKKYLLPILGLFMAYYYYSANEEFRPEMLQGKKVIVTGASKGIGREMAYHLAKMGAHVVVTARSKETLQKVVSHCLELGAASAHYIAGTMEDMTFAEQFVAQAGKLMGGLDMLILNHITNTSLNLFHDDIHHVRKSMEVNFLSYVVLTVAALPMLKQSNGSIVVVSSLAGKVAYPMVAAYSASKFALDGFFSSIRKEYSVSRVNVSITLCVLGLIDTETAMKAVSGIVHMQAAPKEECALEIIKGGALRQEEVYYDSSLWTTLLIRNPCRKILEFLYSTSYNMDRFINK

Regarding `Cc1cccc(CN(C)C(=O)C23CC4CC(CC(C4)C2)C3)c1`, the inhibition result in series [1] and in series [2] was “inactive” in each case.

Regarding `CN(Cc1cccn1C)C(=O)CC12CC3CC(CC(C3)C1)C2`, the inhibition result in series [1] and in series [2] was “inactive” each time.

On to `Cc1csc(CNC(=O)C23CC4CC(CC(C4)C2)C3)c1`, for which the inhibition result in series [1] and in series [2] was “inactive” each time.

For the compound `Cc1cccc(CN(C)C(=O)C23CC4CC(CC(C4)C2)C3)n1`, the inhibition result in series [1] and in series [2] was “inactive” in each case.

`CN(Cc1cccc(N)c1)C(=O)C12CC3CC(CC(C3)C1)C2`: the inhibition entry in series [1] and in series [2] was “inactive” each time.

Take `CN(Cc1cccs1)C(=O)C1(C)CCCCC1`: the inhibition result in series [1] and in series [2] was “inactive” each time.

`CN(CCc1cccs1)C(=O)C12CC3CC(CC(C3)C1)C2`: the inhibition result in series [1] and in series [2] was “inactive” each time.

`CN(Cc1cccs1)C(=O)CC12CC3CC(CC(C3)C1)C2`: the inhibition entry in series [1] and in series [2] was “inactive” in each case.

As to `Cc1ccc(C2(C(=O)N(C)Cc3cccs3)CC2)cc1`, the inhibition entry in series [1] and in series [2] was “inactive” each time.

Turning to `Cn1cccc1CNC(=O)CC12CC3CC(CC(C3)C1)C2`, the inhibition entry in series [1] and in series [2] was “inactive” in each case.

As to `CN(Cc1cccs1)C(=O)C1(c2ccc(Cl)cc2)CC1`, the inhibition result in series [1] and in series [2] was “inactive” in each case.

Take `O=C(NCc1cccnc1)C12CC3CC(CC(C3)C1)C2`: the inhibition result in series [1] and in series [2] was “inactive” each time.

As for `O=C(NCCc1ccccn1)C12CC3CC(CC(C3)C1)C2`, the inhibition entry in series [1] and in series [2] was “inactive” in each case.

Turning to `CN(Cc1ccsc1)C(=O)C12CC3CC(CC(C3)C1)C2`, the inhibition result in series [1] and in series [2] was “inactive” each time.

Regarding `CN(Cc1cccnc1)C(=O)CC12CC3CC(CC(C3)C1)C2`, the inhibition entry in series [1] and in series [2] was “inactive” throughout.

On to `O=C(NCCc1cccnc1)C12CC3CC(CC(C3)C1)C2`, for which the inhibition entry in series [1] and in series [2] was “inactive” in each case.

Turning to `CN(Cc1ccsc1)C(=O)CC12CC3CC(CC(C3)C1)C2`, the inhibition entry in series [1] and in series [2] was “inactive” each time.

`CN(Cc1nccn1C)C(=O)C12CC3CC(CC(C3)C1)C2`: the inhibition entry in series [1] and in series [2] was “inactive” throughout.

Consider `Cc1csc(CN(C)C(=O)C23CC4CC(CC(C4)C2)C3)n1`, for which the inhibition result in series [1] and in series [2] was “inactive” in each case.

For the compound `Cc1ccsc1CN(C)C(=O)C12CC3CC(CC(C3)C1)C2`, the inhibition result in series [1] and in series [2] was “inactive” in each case.

As to `CN(Cc1ccc(Cl)s1)C(=O)C12CC3CC(CC(C3)C1)C2`, the inhibition result in series [1] and in series [2] was “inactive” in each case.

For `Cc1csc(CN(C)C(=O)C23CC4CC(CC(C4)C2)C3)c1`, the inhibition entry in series [1] and in series [2] was “inactive” throughout.

For `Cc1ccc(CN(C)C(=O)C23CC4CC(CC(C4)C2)C3)s1`, the inhibition result in series [1] and in series [2] was “inactive” throughout.

With `CN(Cc1cccnc1)C(=O)C12CC3CC(CC(C3)C1)C2`, the inhibition result in series [1] and in series [2] was “inactive” each time.

In the case of `CN(Cc1cccs1)C(=O)C1(c2ccc(Cl)cc2)CCC1`, the inhibition result in series [1] and in series [2] was “inactive” each time.

As to `CN(CCc1ccccn1)C(=O)C12CC3CC(CC(C3)C1)C2`, the inhibition result in series [1] and in series [2] was “inactive” throughout.

On to `CN(Cc1sccc1N)C(=O)C12CC3CC(CC(C3)C1)C2`, for which the inhibition result in series [1] and in series [2] was “inactive” each time.

For the compound `CN(Cc1ccco1)C(=O)C12CC3CC(CC(C3)C1)C2`, the inhibition result in series [1] and in series [2] was “inactive” in each case.

For the compound `CN(Cc1ccccn1)C(=O)CC12CC3CC(CC(C3)C1)C2`, the inhibition result in series [1] and in series [2] was “inactive” in each case. Further, the inhibition in series [3] was determined as 26%.

In the case of `O=C(NCc1ccco1)C12CC3CC(CC(C3)C1)C2`, the inhibition entry in series [1] and in series [2] was “inactive” throughout.

With `CN(Cc1ccnn1C)C(=O)C12CC3CC(CC(C3)C1)C2`, the inhibition result in series [1] and in series [2] was “inactive” in each case.

For the compound `O=C(NCc1ccccn1)C12CC3CC(CC(C3)C1)C2`, the inhibition result in series [1] and in series [2] was “inactive” each time.

As to `CN(Cc1cccn1C)C(=O)C12CC3CC(CC(C3)C1)C2`, the inhibition entry in series [1] and in series [2] was “inactive” in each case. For the same compound, the half-life in series [4] amounted to 60 min.

As for `O=C(NCCc1cccs1)C12CC3CC(CC(C3)C1)C2`, the inhibition result in series [1] and in series [2] was “inactive” each time.

Consider `O=C(CC12CC3CC(CC(C3)C1)C2)NCc1cccs1`, for which the inhibition entry in series [1] and in series [2] was “inactive” each time.

Turning to `CN(Cc1cccs1)C(=O)C12CC3CC(CC(C3)C1)C2`, the inhibition entry in series [1] and in series [2] was “inactive” each time. In addition, the half-life in series [4] is 60 min.

On to `O=C(NCc1cccs1)C12CC3CC(CC(C3)C1)C2`, for which the inhibition entry in series [1] and in series [2] was “inactive” in each case.

For the compound `CN(Cc1cccc(Cl)c1)C(=O)C12CC3CC(CC(C3)C1)C2`, the inhibition result in series [1] and in series [2] was “inactive” throughout.

`CC(=O)Nc1cccc(CN(C)C(=O)C23CC4CC(CC(C4)C2)C3)c1`: the inhibition entry in series [1] and in series [2] was “inactive” in each case.

In the case of `CN(Cc1cccs1)C(=O)C1(c2ccc(Cl)cc2)CCCC1`, the inhibition entry in series [1] and in series [2] was “inactive” in each case.

Consider `CN(Cc1cccs1)C(=O)C12CC3CC(CC1C3)C2`, for which the inhibition entry in series [1] and in series [2] was “inactive” in each case.

On to `Cn1cccc1CNC(=O)C12CC3CC(CC(C3)C1)C2`, for which the inhibition entry in series [1] and in series [2] was “inactive” in each case.
